Bioassay records (PubChem BioAssay)
A1 inh = inhibitors of the anti-apoptotic protein A1, read as caspase activation. MEF A1-2A-BIM cells, Caspase-Glo 3/7 luminescence, 3 h; percent of clofoctol response, vehicle zero. caspase activation, % (test concentration not listed). 0.066% of 330,000 active;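 active = over half of replicate activation scores above 10%, or exactly half above 10 with the replicate mean above 10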
UPR CHOP act = activators of apoptotic arm of unfolded protein response (CHOP) | CHO-CHOP luciferase reporter, UPR activation, luminescence; percent of tunicamycin response over DMSO baseline | activation, % at 10 µM | 0.34% of 330,000 active | AID 449763;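 active = at 10 µM dose, activation of 40% or more, normalized to positive control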
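Dosing – one dose, 10 µM in 0.5% DMSO · System – CHO-CHOP cells, stable luciferase reporter of PERK-eIF2a-CHOP signalling · Input – 500 cells/well · Control set – tunicamycin 10 µg/mL final as positive, DMSO-only wells as negative · Timing – 6 h compound treatment, 37 °C · Measure – % activation vs tunicamycin · Technique – luminescence read with Steady-Glo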
CHOP inh = blocks CHOP induction under ER stress. CHO-K1 CHOP-promoter luciferase, tunicamycin-induced, 15-18 h. inhibition, % at 10 µM. 3.8% of 220,000 active. AID 2732;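 active = compounds that reduced the stress-induced luciferase reporter signal by more than about 70% of percent inhibition, limit read from the data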
UPR XBP1 act = activators of adaptive arm of unfolded protein response (XBP1). CHO-XBP1 luciferase reporter, IRE1-XBP1 UPR activation, luminescence; percent of tunicamycin response, DMSO as zero. activation, % at 20 µM. 0.33% of 330,000 active. AID 463104;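 active = versus positive control, 20 µM dose yields 30% or more activation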
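Material: CHO-XBP1 cells stably carrying IRE1-XBP1-driven luciferase reporter | Medium: F12 with 10% serum | Compound dosing: 20 µM single concentration, DMSO 1% | Incubation: Overnight seeding at 37 °C, 6 h compound treatment at 37 °C | Detection: Steady-Glo luminescence read | Read-out basis: % activation of reporter signal versus tunicamycin and DMSO controls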
CHOP UPR conf = apoptotic UPR (CHOP) activation, confirmed; shares compounds with UPR CHOP act; CHO-CHOP cells, CHOP-luciferase reporter luminescence; percent of tunicamycin response, DMSO as zero; activation, % at 10 µM; 64% of 1,000 active; AID 463112; in the data active = activation above about 33%
Numbers stand for hits; – = inactive; ? = inconclusive; · = no result given. This is one part of a sample in which hits are shown more often than they occur.

SMILES	A1 inh	UPR CHOP act	CHOP inh	UPR XBP1 act	CHOP UPR conf
O=C(NCc1ccccc1)C(c1ccccc1F)N(CC1CCCO1)C(=O)c1ccccn1 (configuration not stated)	–	–	·	–	·
COc1ccc(C(=O)C(CN2CCCC2)c2ccccc2)cc1 (configuration not stated)	–	66	–	–	39
C/C(=N\N)c1c(-c2ccccc2)c2cc(C)ccc2[nH]c1=O	–	–	–	–	·
Cc1ccc(CNC(=O)C(NS(=O)(=O)c2cccs2)C(C)C)cc1 (configuration not stated)	–	–	–	–	·
O=C(OCc1nnc(-c2ccccc2)o1)C1CCN(C(=O)c2ccc(Cl)cc2)CC1	·	–	·	–	·
COc1ccc2nc(C)c3c(c2c1)OC(C(C)(Cl)Br)C3 (configuration not stated)	–	–	–	–	·
C1=CC2=NC34CCCCC3CC3=C(CCCC3)N4C2=CC1=NC1CCCCC1 (configuration not stated)	–	49	·	–	–
Cc1ccccc1NC(=O)CCS(=O)(=O)c1ccc(Br)s1	–	–	·	–	·
NC(=O)C1CCN(C2=C(Cl)C(=O)c3ccccc3C2=O)CC1	–	394	–	–	–
Cc1ccc(Cn2ccc(C3CC3)n2)cc1	–	–	–	–	·
COc1cc(NC(=O)CSc2nc(=O)n(CCN3CCOCC3)c3c2CCC3)cc(OC)c1	–	–	·	–	·
CCc1ccc(NC2=CC(=O)C(=O)c3ccccc32)cc1	·	62	·	–	–
COc1ccccc1N1C(=O)C=C(Sc2nc(C)cc(C)n2)C1=O	–	62	–	–	56
Oc1c(N=Nc2ccccn2)ccc2ccccc12	–	276	80	–	211
COc1ccc(/C=C/C(=O)Oc2ccc(C)cc2)cc1	–	43	·	–	40
C=C(C(=O)c1ccccc1)C(C(=C)C(=O)c1ccccc1)c1ccc(OC)cc1	–	62	–	–	65
CCCN1C(=O)/C(=C/c2ccc3c(c2)OCO3)NC1=S	·	·	–	·	·
CCOc1ccc2c(c1)C(=NNC(=O)c1ccncc1)c1cc(OCC)ccc1-2	–	50	–	–	43
CCOC(=O)c1c(NC(=O)c2ccco2)n(C2CCCCC2)c2nc3ccccc3nc12	–	40.4	–	–	–
CC(C)Oc1ccc(S(=O)(=O)N2CCOCC2)cc1NC(=O)Cc1ccsc1	–	–	·	–	·
Cc1ccc(CS(=O)(=O)c2ncc(Cl)c(C(=O)Nc3ccc(OC(F)F)cc3)n2)cc1	?	165.6	·	–	34.5
O=[n+]1c2c(n([O-])c3cc(F)c(N4CCCC4)cc31)CCC2	–	40.8	·	–	–
COc1ccc(C(=O)n2cnnc2N)cc1	–	–	–	–	·
Fc1ccc(N2CCN(c3nc(-c4ccco4)cc(C(F)(F)F)n3)CC2)cc1	–	–	–	–	·
C=CCOC(=O)c1sc(NC(=O)c2ccc(OC)cc2)nc1C	–	43	–	–	–
SMILES	A1 inh	UPR CHOP act	CHOP inh	UPR XBP1 act	CHOP UPR conf
CNC[C@@H](Cc1ccccc1)NC[C@@H](CC1CCCCC1)NCCCc1ccccc1	–	73.5	·	–	34.0
COc1ccc(C(=O)C(CN2CCOCC2)c2ccccc2)cc1 (configuration not stated)	–	46	–	–	36
N#Cc1c(N2CCCC(O)C2)nc(N)c2c(N)nc3c(c12)CC(=O)N3C12CC3CC(CC(C3)C1)C2 (configuration not stated)	–	46.3	–	–	–
CCCC(=O)NC(c1ccccc1)c1ccc2cccnc2c1O (configuration not stated)	–	51	·	–	–
Cn1nnnc1Sc1ncnc2scc(-c3cc4ccccc4o3)c12	–	86	·	–	118
Cc1ccc(S(=O)(=O)NC2OC(=O)C(Cl)=C2Cl)cc1 (configuration not stated)	–	63	–	–	–
OC(CNC1Cc2ccccc2C1)COc1ccc(F)cc1 (configuration not stated)	–	–	–	–	·
Oc1ccc(-c2csc(Nc3ccccn3)n2)cc1O	–	168	·	–	130
O=C(/C=C/c1ccc(O)c(O)c1)c1ccccc1O	–	93	–	–	81
Cc1ccc(/C=C2/NC(=O)N(Cc3ccccc3)C2=O)s1	–	–	–	–	·
O=C(c1ccc(Cl)cc1)C(CN1CCCC1)c1ccccc1 (configuration not stated)	–	151	·	–	170
Oc1ccc(/C=N/Nc2ccnc3cc(Cl)ccc23)cc1O	–	193	–	–	151
Cn1c(Cc2cccs2)nnc1SCC(=O)Nc1ccc(F)cc1F	–	–	·	–	·
CCOC(=O)C(CC)(CC)C(=O)/C=C/c1cccc(Br)c1	–	54	·	–	70
COc1ccc(N=C2S/C(=C\c3ccc(N4CCOCC4)o3)C(=O)N2CCc2c[nH]c3ccccc23)cc1	–	138.6	–	–	72.5
CCCN(CCC)C(=O)c1cc([N+](=O)[O-])cc2c1-c1ccc([N+](=O)[O-])cc1C2=C(C#N)C#N	–	334.7	–	–	201.4
O=C(N/N=C(\c1ccccc1)c1cccnc1)c1ccc(O)cc1	–	–	·	–	·
Cc1cccc(NC(=O)CCS(=O)(=O)c2ccc(Cl)cc2)c1	–	–	·	–	·
O=C(O)c1ccc(COc2ccccc2Cl)cc1	–	–	–	–	·
COc1cccc(OC)c1Nc1nc(C)nc2c1nnn2Cc1ccccc1Cl	–	–	–	–	·
CCOc1ccc2nc(SC3CC(=O)N(c4ccc(C)cc4)C3=O)sc2c1 (configuration not stated)	–	45	–	–	65
Cc1cccc(OCCN2CSC(=S)N(C)C2)c1	–	59	–	–	35
CCCCOC(=O)/C=C\C(=O)NC(N)=O	–	88	–	–	121
Cc1cccc(NC(=O)c2cc(=O)c3ccccc3o2)c1	–	–	·	–	·
COc1ccc(NC(=O)c2cccc([N+](=O)[O-])c2)cc1	–	–	–	–	·
SMILES	A1 inh	UPR CHOP act	CHOP inh	UPR XBP1 act	CHOP UPR conf
O=C1CN(S(=O)(=O)c2ccc(F)cc2)CC(=O)N1CCc1ccccc1	·	·	–	·	·
Cc1ccc(NC(=O)CN2C(=O)NC(C)(C3CC3)C2=O)c(C)c1 (configuration not stated)	–	70	·	–	–
CCCCNC(=S)Nc1ccc(F)cc1	–	–	–	–	·
Cc1ccc(-c2nn(-c3ccccc3)cc2NC(=O)CCl)cc1	–	81.6	104.5	–	–
COc1ccccc1NC(=S)N(CCc1c(C)[nH]c2ccccc12)Cc1cccs1	–	–	–	–	·
CCCCSc1ccc2nc(-c3ccc(C#N)cc3)cn2c1	–	–	–	–	·
Cc1cccc(CS(=O)(=O)c2ncc(Cl)c(C(=O)Nc3nnc(C(C)C)s3)n2)c1	8.1	105.2	·	–	–
